Test results taken from ChEMBL document CHEMBL2321820, “Discovery of HSD-621 as a Potential Agent for the Treatment of Type 2 Diabetes” (ACS Med Chem Lett, 2013).

Columns and labels:
Mus musculus [1] = test: Ex vivo inhibition of 11beta-HSD1 in C57B16 mouse epididymal fat assessed as conversion of [3H]-cortisone to [3H]-cortisol at 10 mg/kg, po after 5 hrs by HPLC analysis relative to vehicle-treated control; format: functional
Procedure, shortened: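 Mice were dosed orally at 10 mg/kg. Epididymal fat was collected 5 h after dosing for the ex vivo readout.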

[2] = Half life in mouse liver microsomes; format: ADME, Microsome
[3] = biological target: T1, 11-beta-hydroxysteroid dehydrogenase 1 (Mus musculus, UniProt P50172); test: Inhibition of mouse 11beta-HSD1 expressed in CHO cells […] incubated for 30 mins prior to substrate addition measured after 120 mins by chemiluminescence assay in presence of 10% human serum; format: cell-based
T1 sequence (P50172 whole entry): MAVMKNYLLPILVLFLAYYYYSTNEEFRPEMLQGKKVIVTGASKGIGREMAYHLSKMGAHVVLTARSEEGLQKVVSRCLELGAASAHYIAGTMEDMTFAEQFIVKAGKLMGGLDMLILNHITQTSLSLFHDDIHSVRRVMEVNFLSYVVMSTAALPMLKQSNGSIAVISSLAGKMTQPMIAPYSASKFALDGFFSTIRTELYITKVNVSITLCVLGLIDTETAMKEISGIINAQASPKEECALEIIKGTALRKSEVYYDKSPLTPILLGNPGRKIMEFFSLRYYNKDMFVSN
Procedure, shortened: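 Cell-based assay with 10% (v/v) human serum in the culture medium. Run in duplicate, with 11-point 2-fold dilutions giving the IC50. Lower threshold was 10 nM.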

[4] = biological target: T1, 11-beta-hydroxysteroid dehydrogenase 1; test: Inhibition of mouse 11beta-HSD1 expressed in CHO cells […] incubated for 30 mins prior to substrate addition measured after 120 mins by chemiluminescence assay; format: cell-based
Procedure, shortened: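 Cell-based assay run in duplicate. Compounds were tested as 11-point 2-fold dilutions, and IC50 was derived. Lower assay threshold was 10 nM.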

[5] = Half life in human liver microsomes; format: ADME, Microsome
[6] = biological target: 11-beta-hydroxysteroid dehydrogenase 1 (Homo sapiens, UniProt P28845); test: Inhibition of human 11beta-HSD1 expressed in CHO cells using cortisone as substrate incubated for 30 mins prior to substrate addition measured after 120 mins by chemiluminescence assay
Chain of 11-beta-hydroxysteroid dehydrogenase 1 (Homo sapiens, UniProt P28845) (P28845 whole entry): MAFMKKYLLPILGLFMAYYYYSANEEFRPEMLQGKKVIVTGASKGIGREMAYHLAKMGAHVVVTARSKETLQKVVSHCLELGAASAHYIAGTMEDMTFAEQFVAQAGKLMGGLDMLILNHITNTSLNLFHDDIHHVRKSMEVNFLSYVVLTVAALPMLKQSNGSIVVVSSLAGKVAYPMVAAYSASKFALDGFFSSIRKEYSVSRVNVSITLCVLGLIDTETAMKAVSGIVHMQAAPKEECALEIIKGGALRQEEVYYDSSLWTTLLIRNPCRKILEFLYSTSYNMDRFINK

[7] = Oral bioavailability in C57B6 mouse at 10 mg/kg; format: ADME, organism-based; settings: in vivo
Procedure, shortened: (§1)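 Male C57B6 mice. IV dose of 2 mg/kg in 50% DMSO/50% PEG200. Oral dose of 10 mg/kg in 2% Tween/0.5% methyl cellulose in water. Values are PK parameters from the iv and po arms.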

[8] = AUC in C57B6 mouse at 10 mg/kg, po; format: ADME, organism-based; design: dose 10 mg/kg, route oral; settings: plasma; procedure, shortened: as §1
[9] = Tmax in C57B6 mouse at 10 mg/kg, po; format: ADME, organism-based; design: dose 10 mg/kg, route oral; settings: in vivo; procedure, shortened: as §1
[10] = Cmax in C57B6 mouse at 10 mg/kg, po; format: ADME, organism-based; design: dose 10 mg/kg, route oral; settings: in vivo; procedure, shortened: as §1
[11] = Half life in C57B6 mouse at 2 mg/kg, iv; format: ADME, organism-based; design: dose 2 mg/kg, route intravenous; settings: in vivo; procedure, shortened: as §1
[12] = AUC in C57B6 mouse at 2 mg/kg, iv; format: ADME, organism-based; design: dose 2 mg/kg, route intravenous; settings: plasma; procedure, shortened: as §1
[13] = Volume of distribution at steady state in C57B6 mouse at 2 mg/kg, iv; format: ADME, organism-based; design: dose 2 mg/kg, route intravenous; settings: in vivo, read-out: Vdss; procedure, shortened: as §1
[14] = Clearance in C57B6 mouse at 2 mg/kg, iv; format: ADME, organism-based; design: dose 2 mg/kg, route intravenous; settings: in vivo; procedure, shortened: as §1
[15] = biological target: T2, 11-beta-hydroxysteroid dehydrogenase type 2 (Homo sapiens, UniProt P80365); test: Inhibition of human 11beta-HSD2 expressed in CHO cells using […] as substrate incubated for 30 mins prior to substrate addition measured after 120 mins by scintillation counting analysis; format: cell-based
T2 sequence (P80365 whole entry): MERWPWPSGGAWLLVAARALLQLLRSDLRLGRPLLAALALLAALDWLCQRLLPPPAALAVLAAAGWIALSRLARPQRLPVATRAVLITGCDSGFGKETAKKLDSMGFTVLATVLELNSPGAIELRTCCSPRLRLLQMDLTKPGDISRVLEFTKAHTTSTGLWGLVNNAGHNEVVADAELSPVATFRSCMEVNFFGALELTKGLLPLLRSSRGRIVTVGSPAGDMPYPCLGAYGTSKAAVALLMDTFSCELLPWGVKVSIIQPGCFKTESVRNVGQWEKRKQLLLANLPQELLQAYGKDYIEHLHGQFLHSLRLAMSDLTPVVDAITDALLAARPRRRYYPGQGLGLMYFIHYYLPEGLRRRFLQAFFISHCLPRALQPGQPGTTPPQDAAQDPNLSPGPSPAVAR

Cytochrome P450 2C9 = Cytochrome P450 2C9 (Homo sapiens, UniProt P11712); test: Inhibition of CYP2C9 (unknown origin); format: ADME
Chain of Cytochrome P450 2C9 (P11712 whole entry): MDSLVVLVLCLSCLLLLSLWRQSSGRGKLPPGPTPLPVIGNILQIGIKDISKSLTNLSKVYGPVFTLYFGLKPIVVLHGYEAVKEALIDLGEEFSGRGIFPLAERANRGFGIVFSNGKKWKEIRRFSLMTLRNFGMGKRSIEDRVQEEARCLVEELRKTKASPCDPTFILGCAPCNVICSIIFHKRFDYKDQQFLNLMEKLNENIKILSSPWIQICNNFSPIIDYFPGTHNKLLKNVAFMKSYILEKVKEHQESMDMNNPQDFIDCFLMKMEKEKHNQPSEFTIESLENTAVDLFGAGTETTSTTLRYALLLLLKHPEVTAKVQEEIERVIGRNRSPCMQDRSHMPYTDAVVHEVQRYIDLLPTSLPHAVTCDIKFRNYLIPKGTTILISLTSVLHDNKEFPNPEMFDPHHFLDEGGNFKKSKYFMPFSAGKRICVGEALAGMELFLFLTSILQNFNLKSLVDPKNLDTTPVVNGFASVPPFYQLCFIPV

[16] = Half life in C57B6 mouse at 10 mg/kg, po; format: ADME, organism-based; design: dose 10 mg/kg, route oral; settings: in vivo; procedure, shortened: as §1
Mus musculus [17] = species: Mus musculus; test: Toxicity in C57B6 DIO mouse assessed as body weight gain at after 31 days; settings: in vivo, po, 744 h

Work on `C[C@@H]1CN(c2ccc(F)cc2C(F)(F)F)CCN1S(=O)(=O)c1cn(C)c(C(C)(O)C(F)(F)F)n1` (some centres not stated) yielded an inhibition in vivo at 10 mg/kg (Mus musculus [1]) of 33%, a half-life [2] of 30 min and an IC50 [3] of 18 nM. The IC50 [4] was 77 nM and the half-life [5] was 10 min.
Work on `C[C@@H]1CN(c2ccc(F)cc2C(F)(F)F)CCN1S(=O)(=O)c1nc(C(C)(O)C(F)(F)F)n(C)n1` (some centres not stated) yielded an inhibition in vivo at 10 mg/kg (Mus musculus [1]) of 38%, a half-life [2] of 23 min and an IC50 [3] of 1390 nM. It also gave an IC50 [4] of 165 nM and a half-life [5] of 10 min.
`C[C@@H]1CN(c2ccc(F)cc2C(F)(F)F)CCN1S(=O)(=O)c1ccc(C(C)(O)C(F)(F)F)s1` (some centres not stated) showed an inhibition in vivo at 10 mg/kg (Mus musculus [1]) of 44%, a half-life [2] of 17 min and an IC50 [3] of 10 nM. For the same molecule, the IC50 [4] was 10 nM, the half-life [5] was > 30 min and the IC50 [6] was 15 nM.
Molecule `C[C@@H]1CN(c2ccc(F)cc2C(F)(F)F)CCN1S(=O)(=O)c1ccc([C@@](C)(O)C(F)(F)F)s1` has a bioavailability [7] of 19%, an AUC [8] of 3400 ng·h/mL and a Tmax [9] of 30 min. The Cmax [10] was 449 ng/mL, the half-life [11] was 570 min and the AUC [12] was 3590 ng·h/mL. The Vd [13] was 5.8 L/kg, the clearance [14] was 9 mL/min/kg and the IC50 [15] was > 100000 nM. It also gave an inhibition in vivo at 10 mg/kg (Mus musculus [1]) of 80%, a half-life [2] of 17 min and an IC50 [3] of 10 nM. For the same molecule, the IC50 [4] was 10 nM, the half-life [5] was > 30 min and the IC50 [6] was 17 nM.
In the case of `C[C@@H]1CN(c2ccc(F)cc2C(F)(F)F)CCN1S(=O)(=O)c1ccc([C@](C)(O)C(F)(F)F)s1`, the inhibition in vivo at 10 mg/kg (Mus musculus [1]) is reported as 5%, the half-life [2] is reported as > 30 min and the IC50 [3] is reported as 10 nM. The IC50 [4] was 10 nM, the half-life [5] was > 30 min and the IC50 [6] was 10 nM.
In the case of `C[C@@H]1CN(c2ccc(C(N)=O)cc2C(F)(F)F)CCN1S(=O)(=O)c1ccc([C@@](C)(O)C(F)(F)F)s1`, the inhibition in vivo at 10 mg/kg (Mus musculus [1]) is reported as 87%, the half-life [2] is reported as 17 min and the half-life [5] is reported as 17 min. The “inhibition (INH)” value (Cytochrome P450 2C9) was “Active”.
For `C[C@@H]1CN(c2ccc(C(N)=O)cc2C(F)(F)F)CCN1S(=O)(=O)c1ccc([C@](C)(O)C(F)(F)F)s1`, the inhibition in vivo at 10 mg/kg (Mus musculus [1]) was 86%, the half-life [2] was 17 min and the half-life [5] was 10 min. For the same molecule, the “inhibition (INH)” value (Cytochrome P450 2C9) was “Active”.
For `C[C@@H]1CN(c2ccc(F)cc2C(F)(F)F)CCN1S(=O)(=O)c1ccc([C@@](O)(C(N)=O)C(F)(F)F)cc1`, the inhibition in vivo at 10 mg/kg (Mus musculus [1]) was < 10%, the half-life [2] was 30 min and the IC50 [3] was 48 nM. For the same molecule, the IC50 [4] was 40 nM and the half-life [5] was 10 min.
In the case of `C[C@@H]1CN(c2ccc(F)cc2C(F)(F)F)CCN1S(=O)(=O)c1ccc([C@](O)(C(N)=O)C(F)(F)F)cc1`, the inhibition in vivo at 10 mg/kg (Mus musculus [1]) is reported as < 10%, the half-life [2] is reported as 30 min and the IC50 [3] is reported as 41 nM. The IC50 [4] was 20 nM and the half-life [5] was 27 min.
`C[C@@H]1CN(c2ccc(F)cc2C(F)(F)F)CCN1S(=O)(=O)c1cccc([C@@](O)(C(N)=O)C(F)(F)F)c1` showed a bioavailability [7] of 46%, a half-life [16] of 168 min and an AUC [8] of 14000 ng·h/mL. The Tmax [9] was 120 min, the Cmax [10] was 1550 ng/mL and the half-life [11] was 252 min. It also gave an AUC [12] of 6130 ng·h/mL, a Vd [13] of 1.8 L/kg and a clearance [14] of 5.4 mL/min/kg. The IC50 [15] was > 100000 nM, the inhibition in vivo at 10 mg/kg (Mus musculus [1]) was 82% and the half-life [2] was 30 min. For the same molecule, the IC50 [3] was 10 nM, the IC50 [4] was 10 nM and the half-life [5] was 18 min. For the same molecule, the IC50 [6] was 23 nM.
With `C[C@@H]1CN(c2ccc(F)cc2C(F)(F)F)CCN1S(=O)(=O)c1cccc([C@](O)(C(N)=O)C(F)(F)F)c1` the inhibition in vivo at 10 mg/kg (Mus musculus [1]) was 38%, the half-life [2] was < 2 min and the IC50 [3] was 10 nM. The IC50 [4] was 10 nM, the half-life [5] was < 2 min and the IC50 [6] was 51 nM.
`C[C@@H]1CN(c2ccc(F)cc2C(F)(F)F)CCN1S(=O)(=O)c1ncc([C@@](O)(C(N)=O)C(F)(F)F)s1` gave an inhibition in vivo at 10 mg/kg (Mus musculus [1]) of 83%, a half-life [2] of 18 min and a half-life [5] of 21 min.
With `C[C@@H]1CN(c2ccc(F)cc2C(F)(F)F)CCN1S(=O)(=O)c1ncc([C@](O)(C(N)=O)C(F)(F)F)s1` the inhibition in vivo at 10 mg/kg (Mus musculus [1]) was 17%, the half-life [2] was > 30 min and the half-life [5] was 19 min.
With `C[C@@H]1CN(c2ccc(F)cc2C(F)(F)F)CCN1S(=O)(=O)c1ccc([C@](O)(C(N)=O)C(F)(F)F)s1` the inhibition in vivo at 10 mg/kg (Mus musculus [1]) was 50%, the half-life [2] was 18 min and the IC50 [3] was 10 nM. For the same molecule, the IC50 [4] was 10 nM, the half-life [5] was 18 min and the IC50 [6] was 145 nM.
With `C[C@@H]1CN(c2ccc(F)cc2C(F)(F)F)CCN1S(=O)(=O)c1ccc(C(O)(c2nnc[nH]2)C(F)(F)F)s1` (some centres not stated) the inhibition in vivo at 10 mg/kg (Mus musculus [1]) was 57% and the half-life [2] was 26 min.
For `CN(CCOc1ccc(CC2SC(=O)NC2=O)cc1)c1ccccn1` (configuration not stated) [ROSIGLITAZONE], the Activity (Mus musculus [17]) was “Non-toxic”.
